Results published in ChEMBL document CHEMBL1149130, “Synthesis and biological evaluation of novel chloroethylaminoanthraquinones with potent cytotoxic activity against cisplatin-resistant tumor cells” (J Med Chem, 2004).

What was measured:
SK-OV-3 [1] = experiment: Growth inhibition against SKOV3 wild-type ovarian cell lines; format: functional, cell-based; conditions: Homo sapiens
Method in brief: (§1)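 Cells in exponential growth (5 × 10⁴ cells/mL) were exposed to compound freshly dissolved in DMSO for 24 h at 37 °C. Drug medium was then replaced with fresh medium, followed by 3 days of growth. Viability was read by sulforhodamine B staining. IC50 is the concentration giving a 50% reduction in SRB colour formation.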

CH1 [2] = experiment: Growth inhibition against CH-1 wild-type ovarian cell lines; format: functional, cell-based; conditions: Homo sapiens; method in brief: as §1
A2780 [3] = experiment: Growth inhibition against A2780 wild-type ovarian cell lines; format: functional, cell-based; conditions: Homo sapiens; method in brief: as §1
A2780 [4] = experiment: Growth inhibition against A2780 cisplatin resistant wild-type ovarian cell lines; format: functional, cell-based; conditions: Homo sapiens; method in brief: as §1
CH1 [5] = experiment: Growth inhibition against CH-1 cisplatin resistant wild-type ovarian cell lines; format: functional, cell-based, Homo sapiens; method in brief: as §1
Homo sapiens = species on record: Homo sapiens; experiment: Resistance factor (IC50 in the resistant cell line/IC50 in the parent cell line); format: functional
CH1 [6] = experiment: Compound was evaluated for growth inhibition against CH1cisR wild-type ovarian cell lines; format: functional, cell-based; conditions: Homo sapiens
Method in brief: (§2)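 Cells kept as in earlier work; exponentially growing cultures (5 × 10⁴ cells/mL) given compound freshly dissolved in DMSO, 24 h at 37 °C. Drug medium then replaced with fresh medium, followed by 3 day growth. Viability by sulforhodamine B staining; IC50 taken as concentration giving 50% reduction in SRB colour formation.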

SK-OV-3 [7] = experiment: Compound was evaluated for growth inhibition against SKOV3 wild-type ovarian cell lines; format: functional, cell-based; conditions: Homo sapiens; method in brief: as §2

O=C1c2ccccc2C(=O)c2c(NCCCN(CCCl)CCCl)ccc(NCCCN(CCCl)CCCl)c21
IC50 (SK-OV-3 [1]): 0.19 µM
IC50 (CH1 [2]): 0.03 µM
IC50 (A2780 [3]): 0.031 µM
IC50 (A2780 [4]): 0.052 µM
IC50 (CH1 [5]; Homo sapiens, CH1): 0.11 µM
RF (Homo sapiens): 3.7

CN(CCO)CCNc1cccc2c1C(=O)c1ccccc1C2=O
IC50 (SK-OV-3 [1]): 13 µM
IC50 (CH1 [2]): 2.9 µM
IC50 (A2780 [3]): 3.4 µM
IC50 (A2780 [4]): 4.2 µM
IC50 (CH1 [5]; Homo sapiens, CH1): 2.8 µM
RF (Homo sapiens): 1
RF (Homo sapiens; Homo sapiens): 1.2

CN(CCCl)CCNc1ccc(NCCN(C)CCCl)c2c1C(=O)c1c(O)ccc(O)c1C2=O
IC50 (SK-OV-3 [1]): 0.1 µM
IC50 (CH1 [2]): 0.007 µM
IC50 (A2780 [3]): 0.009 µM
IC50 (A2780 [4]): 0.024 µM
IC50 (CH1 [5]; Homo sapiens, CH1): 0.014 µM
RF (Homo sapiens): 1.9
RF (Homo sapiens; Homo sapiens): 2.7

O=C1c2c(O)ccc(O)c2C(=O)c2c(NCCN(CCCl)CCCl)ccc(NCCN(CCCl)CCCl)c21
IC50 (SK-OV-3 [1]): 1.45 µM
IC50 (CH1 [2]): 0.054 µM
IC50 (A2780 [3]): 0.12 µM
IC50 (A2780 [4]): 0.17 µM
IC50 (CH1 [5]; Homo sapiens, CH1): 0.11 µM
RF (Homo sapiens): 2
RF (Homo sapiens; Homo sapiens): 1.4

O=C1c2ccccc2C(=O)c2c(NCCN(CCO)CCO)ccc(NCCN(CCO)CCO)c21
IC50 (CH1 [2]): 3.9 µM
IC50 (A2780 [3]): 3.3 µM
IC50 (A2780 [4]): 3.5 µM
IC50 (CH1 [6]): 3.3 µM
RF (Homo sapiens): 0.8
RF (Homo sapiens; Homo sapiens): 1.1
IC50 (SK-OV-3 [7]): 18 µM

O=C1c2ccccc2C(=O)c2c(NCCCN(CCCl)CCCl)cccc21
IC50 (SK-OV-3 [1]): 1.9 µM
IC50 (CH1 [2]): 0.185 µM
IC50 (A2780 [3]): 0.41 µM
IC50 (A2780 [4]): 0.64 µM
IC50 (CH1 [5]; Homo sapiens, CH1): 0.55 µM
RF (Homo sapiens): 2.9
RF (Homo sapiens; Homo sapiens): 1.6

CN(CCCl)CCNc1cccc2c1C(=O)c1ccccc1C2=O
IC50 (SK-OV-3 [1]): 13.5 µM
IC50 (CH1 [2]): 2.5 µM
IC50 (A2780 [3]): 4.6 µM
IC50 (A2780 [4]): 8 µM
IC50 (CH1 [5]; Homo sapiens, CH1): 3.1 µM
RF (Homo sapiens): 1.2
RF (Homo sapiens; Homo sapiens): 1.7

CN(CCO)CCCNc1cccc2c1C(=O)c1ccccc1C2=O
IC50 (SK-OV-3 [1]): 11.5 µM
IC50 (CH1 [2]): 2.6 µM
IC50 (A2780 [3]): 3.1 µM
IC50 (A2780 [4]): 3.3 µM
IC50 (CH1 [5]; Homo sapiens, CH1): 2.6 µM
RF (Homo sapiens): 1
RF (Homo sapiens; Homo sapiens): 1.1

CN(CCO)CCNc1ccc(NCCN(C)CCO)c2c1C(=O)c1ccccc1C2=O
IC50 (SK-OV-3 [1]): 3.3 µM
IC50 (CH1 [2]): 0.68 µM
IC50 (A2780 [3]): 0.72 µM
IC50 (A2780 [4]): 0.58 µM
IC50 (CH1 [5]; Homo sapiens, CH1): 0.8 µM
RF (Homo sapiens): 1.2
RF (Homo sapiens; Homo sapiens): 0.8

O=C1c2c(O)ccc(O)c2C(=O)c2c(NCCCN(CCO)CCO)ccc(NCCCN(CCO)CCO)c21
IC50 (SK-OV-3 [1]): 2.45 µM
IC50 (CH1 [2]): 0.58 µM
IC50 (A2780 [3]): 0.68 µM
IC50 (A2780 [4]): 0.74 µM
IC50 (CH1 [5]; Homo sapiens, CH1): 0.78 µM
RF (Homo sapiens): 1.3
RF (Homo sapiens; Homo sapiens): 1.1

CN(CCCl)CCNc1ccc(NCCN(C)CCCl)c2c1C(=O)c1ccccc1C2=O
IC50 (SK-OV-3 [1]): 0.77 µM
IC50 (CH1 [2]): 0.11 µM
IC50 (A2780 [3]): 0.135 µM
IC50 (A2780 [4]): 0.355 µM
IC50 (CH1 [5]; Homo sapiens, CH1): 0.145 µM
RF (Homo sapiens): 1.3
RF (Homo sapiens; Homo sapiens): 2.6

CN(C)CCNc1ccc(NCCN(CCO)CCO)c2c1C(=O)c1c(O)ccc(O)c1C2=O
IC50 (SK-OV-3 [1]): 0.26 µM
IC50 (CH1 [2]): 0.03 µM
IC50 (A2780 [3]): 0.013 µM
IC50 (A2780 [4]): 0.013 µM
IC50 (CH1 [5]; Homo sapiens, CH1): 0.046 µM
RF (Homo sapiens): 1.6
RF (Homo sapiens; Homo sapiens): 1

CN(CCO)CCNc1ccc(NCCN(C)CCO)c2c1C(=O)c1c(O)ccc(O)c1C2=O
IC50 (SK-OV-3 [1]): 11 µM
IC50 (CH1 [2]): 0.008 µM
IC50 (A2780 [3]): 0.004 µM
IC50 (A2780 [4]): 0.004 µM
IC50 (CH1 [5]; Homo sapiens, CH1): 0.022 µM
RF (Homo sapiens): 2.6

O=C1c2ccccc2C(=O)c2c(NCCCN(CCO)CCO)ccc(NCCCN(CCO)CCO)c21
IC50 (CH1 [2]): 2.2 µM
IC50 (A2780 [3]): 3.5 µM
IC50 (A2780 [4]): 3.4 µM
IC50 (CH1 [6]): 2.4 µM
RF (Homo sapiens): 1.1
RF (Homo sapiens; Homo sapiens): 1
IC50 (SK-OV-3 [7]): 6.7 µM

CN(CCCl)CCCNc1cccc2c1C(=O)c1ccccc1C2=O
IC50 (SK-OV-3 [1]): 10.8 µM
IC50 (CH1 [2]): 1.44 µM
IC50 (A2780 [3]): 2.7 µM
IC50 (A2780 [4]): 2.7 µM
IC50 (CH1 [5]; Homo sapiens, CH1): 1.3 µM
RF (Homo sapiens): 0.9
RF (Homo sapiens; Homo sapiens): 1

O=C1c2ccccc2C(=O)c2c(NCCN(CCCl)CCCl)ccc(NCCN(CCCl)CCCl)c21
IC50 (SK-OV-3 [1]): 0.86 µM
IC50 (CH1 [2]): 0.078 µM
IC50 (A2780 [3]): 0.051 µM
IC50 (A2780 [4]): 0.096 µM
IC50 (CH1 [5]; Homo sapiens, CH1): 0.092 µM
RF (Homo sapiens): 1.2
RF (Homo sapiens; Homo sapiens): 1.9

CN(C)CCNc1ccc(NCCN(CCCl)CCCl)c2c1C(=O)c1c(O)ccc(O)c1C2=O
IC50 (SK-OV-3 [1]): 0.155 µM
IC50 (CH1 [2]): 0.018 µM
IC50 (A2780 [3]): 0.016 µM
IC50 (A2780 [4]): 0.019 µM
IC50 (CH1 [5]; Homo sapiens, CH1): 0.019 µM
RF (Homo sapiens): 1
RF (Homo sapiens; Homo sapiens): 1.2

CN(C)CCNc1ccc(NCCN(C)CCO)c2c1C(=O)c1c(O)ccc(O)c1C2=O
IC50 (SK-OV-3 [1]): 0.3 µM
IC50 (CH1 [2]): 0.024 µM
IC50 (A2780 [3]): 0.005 µM
IC50 (A2780 [4]): 0.005 µM
IC50 (CH1 [5]; Homo sapiens, CH1): 0.045 µM
RF (Homo sapiens): 1.9
RF (Homo sapiens; Homo sapiens): 1

O=C1c2c(O)ccc(O)c2C(=O)c2c(NCCN(CCO)CCO)ccc(NCCN(CCO)CCO)c21
IC50 (SK-OV-3 [1]): 1.5 µM
IC50 (CH1 [2]): 0.3 µM
IC50 (A2780 [3]): 0.082 µM
IC50 (A2780 [4]): 0.115 µM
IC50 (CH1 [5]; Homo sapiens, CH1): 0.37 µM
RF (Homo sapiens): 1.2
RF (Homo sapiens; Homo sapiens): 1.4

O=C1c2c(O)ccc(O)c2C(=O)c2c(NCCCN(CCCl)CCCl)ccc(NCCCN(CCCl)CCCl)c21
IC50 (SK-OV-3 [1]): 0.185 µM
IC50 (CH1 [2]): 0.025 µM
IC50 (A2780 [3]): 0.028 µM
IC50 (A2780 [4]): 0.038 µM
IC50 (CH1 [5]; Homo sapiens, CH1): 0.035 µM
RF (Homo sapiens; Homo sapiens): 1.4

O=C(O)CCCc1ccc(N(CCCl)CCCl)cc1 [CHLORAMBUCIL]
IC50 (SK-OV-3 [1]): 35 µM
IC50 (CH1 [2]): 3.3 µM
IC50 (A2780 [4]): 52.5 µM
IC50 (CH1 [5]; Homo sapiens, CH1): 7.9 µM
RF (Homo sapiens): 2.4

CISPLATIN
IC50 (CH1 [5]; ch1): 0.65 µM
